Legend:
Assay type in all cases: functional
[1] = system: Fusarium proliferatum; assay: Antimicrobial activity against Fusarium proliferatum at 30 uM after 48 hrs by microtiter assay
How it was run: (§1)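 96-well microdilution broth assay with conidia (3 × 10^5 conidia/mL, harvested from 7-day PDA cultures and filtered) against F. oxysporum, F. proliferatum and F. solani at 0.3, 3 and 30 µM. Plates were held at 24 ± 1 °C under a 12 h photoperiod. Growth was read at 620 nm at 24, 48 and 72 h and reported as percent inhibition from mean absorbance with standard error.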

[2] = system: Fusarium oxysporum; assay: Antimicrobial activity against Fusarium oxysporum at 3 uM after 48 hrs by microtiter assay; how it was run: as §1
[3] = system: Fusarium solani; assay: Antimicrobial activity against Fusarium solani at 0.3 uM after 48 hrs by microtiter assay; how it was run: as §1
[4] = system: Hs-578T; assay: Cytotoxicity against human HS578T cells
How it was run: (§2)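 NCI Developmental Therapeutics Program cell panel. GI50 is the concentration that reduces growth of treated cells to half that of untreated controls. TGI is the concentration that completely halts growth.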

[5] = system: Fusarium oxysporum; assay: Antimicrobial activity against Fusarium oxysporum at 30 uM after 72 hrs by microtiter assay; how it was run: as §1
[6] = system: Fusarium oxysporum; assay: Antimicrobial activity against Fusarium oxysporum at 30 uM after 48 hrs by microtiter assay; how it was run: as §1
[7] = system: NCI-H322M; assay: Cytotoxicity against human NCI-H322M cells; how it was run: as §2
[8] = system: Fusarium oxysporum; assay: Antimicrobial activity against Fusarium oxysporum at 0.3 uM after 72 hrs by microtiter assay; how it was run: as §1
[9] = system: COLO 205; assay: Cytotoxicity against human COLO205 cells; how it was run: as §2
[10] = system: Mycobacterium tuberculosis; assay: Antibacterial activity against Mycobacterium tuberculosis H37Rv at 16 ug/mL by micro plate alamar blue assay
How it was run: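 M. tuberculosis H37Rv ATCC 27294 grown in BACTEC 12B medium; microplate Alamar blue assay (MABA). Primary screen at a single concentration of 16 µg/mL, read as percent inhibition.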

[11] = system: Fusarium oxysporum; assay: Antimicrobial activity against Fusarium oxysporum at 3 uM after 72 hrs by microtiter assay; how it was run: as §1
[12] = system: A549; assay: Cytotoxicity against human A549 cells; how it was run: as §2
[13] = system: Fusarium solani; assay: Antimicrobial activity against Fusarium solani at 0.3 uM after 72 hrs by microtiter assay; how it was run: as §1
[14] = system: Fusarium solani; assay: Antimicrobial activity against Fusarium solani at 3 uM after 72 hrs by microtiter assay; how it was run: as §1
[15] = system: Fusarium solani; assay: Antimicrobial activity against Fusarium solani at 30 uM after 48 hrs by microtiter assay; how it was run: as §1
[16] = system: ACHN; assay: Cytotoxicity against human ACHN cells; how it was run: as §2
[17] = system: HCT-15; assay: Cytotoxicity against human HCT15 cells; how it was run: as §2
[18] = system: Fusarium solani; assay: Antimicrobial activity against Fusarium solani at 30 uM after 72 hrs by microtiter assay; how it was run: as §1
[19] = system: SK-OV-3; assay: Cytotoxicity against human SK-OV3 cells; how it was run: as §2
[20] = system: Fusarium proliferatum; assay: Antimicrobial activity against Fusarium proliferatum at 3 uM after 48 hrs by microtiter assay; how it was run: as §1
[21] = system: Fusarium solani; assay: Antimicrobial activity against Fusarium solani at 3 uM after 48 hrs by microtiter assay; how it was run: as §1
[22] = system: PC-3; assay: Cytotoxicity against human PC3 cells; how it was run: as §2
[23] = system: RPMI-8226; assay: Cytotoxicity against human RPMI8226 cells; how it was run: as §2
[24] = system: T47D; assay: Cytotoxicity against human T47D cells; how it was run: as §2
[25] = system: Fusarium proliferatum; assay: Antimicrobial activity against Fusarium proliferatum at 3 uM after 72 hrs by microtiter assay; how it was run: as §1
[26] = system: DU-145; assay: Cytotoxicity against human DU145 cells; how it was run: as §2
[27] = system: KM12; assay: Cytotoxicity against human KM12 cells; how it was run: as §2
[28] = system: HCC 2998; assay: Cytotoxicity against human HCC2998 cells; how it was run: as §2
[29] = system: Fusarium proliferatum; assay: Antimicrobial activity against Fusarium proliferatum at 0.3 uM after 72 hrs by microtiter assay; how it was run: as §1
[30] = system: Fusarium proliferatum; assay: Antimicrobial activity against Fusarium proliferatum at 30 uM after 72 hrs by microtiter assay; how it was run: as §1
[31] = system: UACC-257; assay: Cytotoxicity against human UACC257 cells; how it was run: as §2
[32] = system: Fusarium proliferatum; assay: Antimicrobial activity against Fusarium proliferatum at 0.3 uM after 48 hrs by microtiter assay; how it was run: as §1
[33] = system: SNB-75; assay: Cytotoxicity against human SNB75 cells; how it was run: as §2
[34] = system: Fusarium oxysporum; assay: Antimicrobial activity against Fusarium oxysporum at 0.3 uM after 48 hrs by microtiter assay; how it was run: as §1
[35] = system: HT-29; assay: Cytotoxicity against human HT29 cells; how it was run: as §2

SMILES: C/C=C1\NC(=O)[C@H](Cc2ccccc2)NC(=O)[C@@H](C(C)C)NC(=O)[C@@H]([C@@H](C)CC)NC(=O)[C@H](NC(=O)[C@H](NC(=O)[C@H](CCCNC(=O)c2cc3ccc(N(CC)CC)cc3oc2=O)NC(=O)[C@H]2CCCN2C(=O)[C@H](NC(=O)[C@@H](NC(=O)[C@@H](NC(=O)[C@H](NC(=O)CCCC(C)C)C(C)C)[C@@H](C)O)C(C)C)C(C)C)[C@@H](C)CC)[C@@H](C)OC(=O)[C@H](C(C)C)NC1=O
- inhibition at 30 µM [1]: 0%
- inhibition at 3 µM [2]: 0%
- inhibition at 0.3 µM [3]: 0%
- GI50 [4]: 3.03 µM
- TGI [4]: > 100 µM
- inhibition at 30 µM [5]: 0%
- inhibition at 30 µM [6]: 0%
- GI50 [7]: 0.165 µM
- TGI [7]: 0.49 µM
- inhibition at 0.3 µM [8]: 0%
- GI50 [9]: 4.52 µM
- TGI [9]: > 100 µM
- inhibition at 16 µg/mL [10]: 46%
- inhibition at 3 µM [11]: 0%
- GI50 [12]: 13.7 µM
- TGI [12]: > 100 µM
- inhibition at 0.3 µM [13]: 0%
- inhibition at 3 µM [14]: 0%
- inhibition at 30 µM [15]: 0%
- GI50 [16]: 26.4 µM
- TGI [16]: 69.8 µM
- GI50 [17]: 0.964 µM
- TGI [17]: 17.7 µM
- inhibition at 30 µM [18]: 0%
- GI50 [19]: 2.55 µM
- TGI [19]: 20.2 µM
- inhibition at 3 µM [20]: 0%
- inhibition at 3 µM [21]: 0%
- GI50 [22]: 3.7 µM
- TGI [22]: 21.8 µM
- GI50 [23]: 40.1 µM
- TGI [23]: > 100 µM
- GI50 [24]: 0.518 µM
- TGI [24]: 2.83 µM
- inhibition at 3 µM [25]: 0%
- GI50 [26]: 0.33 µM
- TGI [26]: 1.83 µM
- GI50 [27]: 0.413 µM
- TGI [27]: 3.07 µM
- GI50 [28]: 2.27 µM
- TGI [28]: 11.4 µM
- inhibition at 0.3 µM [29]: 0%
- inhibition at 30 µM [30]: 0%
- GI50 [31]: > 100 µM
- TGI [31]: > 100 µM
- inhibition at 0.3 µM [32]: 0%
- GI50 [33]: 2.11 µM
- TGI [33]: 6.87 µM
- inhibition at 0.3 µM [34]: 0%
- GI50 [35]: 2.39 µM
- TGI [35]: > 100 µM
